The test system of series [1] is PAK4, p-PAK4, cyclin D1, p-PAK2 in MiaPaCa-2 cells. Nature of the series: Western blot of PAK4 and related signaling. Type of series: cell-based, human. The procedure, abridged: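 MiaPaCa-2 cells (1×10^6 per 100 mm dish, ~50% confluent) were exposed to test compound for 72 hrs. Protein was extracted and western blotted, and blots were probed for p-PAK4 and p-PAK2 with β-actin as the loading control. Blots are representative of two independent experiments.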

The test system of series [2] is PARP cleavage in MiaPaCa-2 cells. The series is described as follows: Western blot for PARP cleavage. Type of series: cell-based, human. The conditions noted are these: 72 hrs. The procedure, abridged: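 1×10^6 MiaPaCa-2 cells were grown overnight in 100 mm dishes to ~50% confluence. They were exposed to the indicated test compound concentrations for 72 hrs. Protein was extracted, separated by SDS-PAGE and western blotted with a PARP antibody, using β-actin as the loading control.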

For series [3], the system named is p-PAK4 and group I PAKs in DU-145 prostate cancer cell line. Nature of the series: PAK isoform phosphorylation in DU-145 cells. Type of series: cell-based. The conditions noted are these: sub-IC50 amount.
Series [4] has as its target PAK4-vimentin interaction (Homo sapiens, UniProt O96013). Nature of the series: Co-immunoprecipitation of PAK4 and vimentin. The conditions noted are these: vs control treatment. Type of series: cell-based. The procedure, abridged: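 Lysates (200 micro gram protein) from control or test-compound-treated cells were immunoprecipitated with PAK4 or vimentin antibodies. The immunoprecipitates were resolved on a 10% gel, western blotted and probed with anti-PAK4 or anti-vimentin antibodies, with loading and internal controls. Two independent experiments were run.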

Series [5] has as its system MiaPaCa-2 cells. Nature of the series: MTT isobologram synergy analysis. The conditions noted are these: MiaPaCa-2, KPT-9274 (60, 120 or 180 nM) with oxaliplatin (2, 4 or 8 μM), 72 hrs. Type of series: cell-based, human. The procedure, abridged: (§1)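 Cells at 5,000 per well in 96-well plates were treated after 24 hrs with test compound (60, 120 or 180 nM), a chemotherapy partner, or both for 72 hrs. The MTT read-out used 5 mg/mL reagent for 2 hrs, formazan dissolved in DMSO and absorbance at 595 nm. Mean absorbance went into isobologram analysis, and the combination index was calculated.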

Series [6] has as its system L3.6pl cells. Nature of the series: MTT isobologram synergy analysis. Type of series: cell-based. The conditions noted are these: 72 hrs. The method in brief:
as §1

Series [7] has as its system MiaPaCa-2 cells. The series is described as follows: Annexin V FITC apoptosis, combination treatment. Type of series: cell-based, human. The conditions noted are these: MiaPaCa-2, combination with gemcitabine or oxaliplatin, 96 hrs. The procedure, abridged:
(§2)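 Human PDAC cells plated at 50,000 per well in six-well plates. After 24 hrs, exposed for 96 hrs to test compound, gemcitabine, oxaliplatin, or test compound plus either drug. Cells trypsinized; equal numbers stained with Annexin V FITC and propidium iodide per kit protocol. Analysed by flow cytometry.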

Series [8] relates to L3.6pl cells. The series is described as follows: Annexin V FITC apoptosis, combination treatment. Type of series: cell-based. The conditions noted are these: combination with gemcitabine or oxaliplatin, 96 hrs. The procedure, abridged: as §2
The subject of series [9] is MiaPaCa-2 cells. The series is described as follows: Clonogenic assay, combination treatment. Type of series: cell-based, human. The conditions noted are these: MiaPaCa-2, combination with gemcitabine or oxaliplatin. The method in brief: (§3)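 Cells were seeded at 50,000 per well in six-well plates and allowed to attach for 24 hrs. They were then exposed for 72 hrs to test compound, gemcitabine, oxaliplatin or a combination. Afterwards, 1,000 cells per condition were re-seeded in 100 mm dishes and grown. Colonies were stained, counted and photographed.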

For series [10], the system named is L3.6pl cells. Nature of the series: Clonogenic assay, combination treatment. The conditions noted are these: combination with gemcitabine or oxaliplatin. Type of series: cell-based. The procedure, abridged:
as §3

The next series relates to L3.6pl PDAC tumors. The series is described as follows: L3.6pl subcutaneous xenograft. Type of series: in vivo. The method in brief: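 Four-week-old female ICR-SCID mice: 10 per group were trocared bilaterally s.c. with ~50 mg L3.6pl tumor fragments, then randomised. Treatment was diluent or test compound 140 mg/kg i.v., 5 times per week for 4 weeks. At day 21 the control arm got 140 mg/kg i.v. once daily, 5 days a week, for one more week. Tumor weight, body weight and side effects were tracked; excised tumors were H&E stained.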

In another series the test system is AsPC-1 tumors. Nature of the series: AsPC-1 subcutaneous xenograft. Type of series: in vivo, ICR-SCID mice. The conditions noted are these: KPT-9274 single agent, p < 0.05.
The test system of series [11] is CD44+/CD133+/EpCAM+ MiaPaCa-2 CSC tumors. The series is described as follows: MiaPaCa-2 CSC subcutaneous xenograft. Type of series: in vivo, ICR-SCID mice. The method in brief:
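CD44+/CD133+/EpCAM+ MiaPaCa-2 cells, isolated by FACS, were kept in serum-free sphere medium (1:1 DMEM/F-12K with B27 and N2). 1×10^6 cells were implanted subcutaneously on both flanks of 4-week-old female ICR-SCID mice. Growth was confirmed in one mouse after 2–3 weeks. Tumor-bearing mice were then randomized into 2 groups of 6: vehicle control or treatment.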

The next series can be described thus: Tolerability in mice. Type of series: in vivo. The conditions noted are these: 200 mg/kg daily administered either intravenously or orally.
Series [12] relates to multi-drug transporters. The series is described as follows: Multi-drug transporter substrate status. Type of series: in vitro ADME. The conditions noted are these: data not shown.
Another series deals with PAK4 (Homo sapiens, UniProt O96013). The conditions noted are these: cited from earlier work.
The conditions of series [13]: clinical trial NCT00932126; cited from earlier work.
Series [14] concerns multi-drug transporters. The conditions noted are these: cited from earlier work.
Setting [15] is: 140 mg/kg IV, 5 days per week, SCID mice.

Where two headings read alike, the source gives them in different places.

PAK4, sequence (O96013 whole entry): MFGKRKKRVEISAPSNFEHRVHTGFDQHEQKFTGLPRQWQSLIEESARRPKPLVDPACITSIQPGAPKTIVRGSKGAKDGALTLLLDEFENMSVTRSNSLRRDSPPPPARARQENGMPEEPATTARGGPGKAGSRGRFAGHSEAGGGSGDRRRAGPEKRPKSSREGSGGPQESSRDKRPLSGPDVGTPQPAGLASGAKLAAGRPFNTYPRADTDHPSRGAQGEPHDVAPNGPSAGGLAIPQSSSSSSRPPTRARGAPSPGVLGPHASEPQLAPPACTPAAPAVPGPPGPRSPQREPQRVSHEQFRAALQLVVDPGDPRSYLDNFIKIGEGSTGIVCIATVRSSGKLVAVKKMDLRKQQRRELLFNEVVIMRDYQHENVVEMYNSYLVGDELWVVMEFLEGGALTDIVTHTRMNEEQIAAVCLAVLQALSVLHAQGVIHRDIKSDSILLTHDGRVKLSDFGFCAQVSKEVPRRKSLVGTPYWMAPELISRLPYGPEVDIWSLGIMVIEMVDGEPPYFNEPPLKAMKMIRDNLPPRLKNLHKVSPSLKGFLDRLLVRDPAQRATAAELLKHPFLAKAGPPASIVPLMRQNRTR
PAK4-vimentin interaction, sequence (O96013 whole entry): as above

On to `Nc1ccc(/C=C/C(=O)NCc2cc3cc(-c4ccc(C(=O)N5CCC(F)(F)CC5)cc4)cc(-c4ccc(F)cc4)c3o2)cn1` [KPT-9274], for which the “p-PAK2 level (western blot)” value in series [1] was “without effecting”. Besides, the “p-PAK4 level (western blot)” value in series [1] is given as “reduced”. The “PARP cleavage (western blot)” value in series [2] was “significant PARP cleavage”. In addition, the “p-PAK4 versus group I PAKs” value in series [3] is listed as “selective inhibition of p-PAK4 sparing other group I PAKs”. Also, in series [4], the “PAK4-vimentin interaction (co-immunoprecipitation)” value is on record as “disruption of PAK4-vimentin interaction”. Moreover, the “combination index (CI)” value with MiaPaCa-2 cells [5] is on record as < 1; in the series on L3.6pl cells [6] (KPT-9274 (60, 120 or 180 nM) with gemcitabine (10, 20 or 40 nM)) it was < 1; in the series on L3.6pl cells [6] (KPT-9274 (60, 120 or 180 nM) with oxaliplatin (2, 4 or 8 μM)) it was < 1. Besides, the “apoptosis, combination vs either single agent alone” value with MiaPaCa-2 cells [7] and in the series on L3.6pl cells [8] was “statistically significant enhancement in apoptosis” in each case. For the same molecule, the “colony formation, combination vs single agents alone” value in the series with MiaPaCa-2 cells [9] and in the series with L3.6pl cells [10] was “inhibition of colony formation” throughout. Besides, the “effect on large established tumors (control group, mean tumor 1500 mg)” value in the series with L3.6pl PDAC tumors (140 mg/kg IV per day from day 21, 3 doses) is reported as “regress large established tumors”. Also, in the series with L3.6pl PDAC tumors (setting [15]), the “anti-tumor activity on L3.6pl tumors” value is listed as “completely eliminated”. For the same molecule, the “outward signs of toxicity, body weight loss” value with L3.6pl PDAC tumors (setting [15]) is “did not see any outward signs of toxicity, body weight loss”. Further, the “tumor growth, AsPC-1 xenograft” value with AsPC-1 tumors was “statistically significant inhibition of tumor growth”. The “suppression of CSC tumors” value in series [11] (140 mg/kg once daily i.v.) is “almost complete suppression of CSC tumors”. Further, the tolerability in mice entry in the series “Tolerability in mice” is listed as “well tolerated”. Also, in the series with multi-drug transporters [12], the “substrate of the multi-drug transporters” value is recorded as “not a substrate of the multi-drug transporters”.

With `COc1nc(NCCc2c[nH]c3ccccc23)nc(Nc2ccc3[nH]ncc3c2)n1` [KY-04031], on PAK4, the “binding affinity towards PAK4” value is on record as “very low binding affinity”.

Turning to `Cc1nc(Nc2n[nH]c3c2CN(C(=O)N[C@H](CN(C)C)c2ccccc2)C3(C)C)c2sccc2n1` [PF-03758309], in [13], the human bioavailability is on record as < 1%. Also, in the series with multi-drug transporters [14], the “substrate of the multi-drug transporters” value is listed as “substrate of the multi-drug transporters”.

As for `Nc1ccn([C@@H]2O[C@H](CO)[C@@H](O)C2(F)F)c(=O)n1` [gemcitabine, reference compound], in [11] (50 mg/kg i.p.), the “response of CSC tumors” value is reported as “do not respond”.

(Values after article PMC5221563 (Molecular cancer therapeutics, 2016).)
